# Laboratory results published in PubChem BioAssay AID651787 (The Scripps Research Institute Molecular Screening Center, 2012).
# Screen size: about 2,400 compounds; about 1,200 (50%) were called active. The set was probably picked from earlier hits. Only a sample is shown. A number with no mark means an inactive call.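 The calls were made as follows: active = activation above the run cutoff, the mean activation over all tested wells plus 3 SD (cut at about 12% in these data); inactive = the rest.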
# Test: nonselective calcium mobilization agonists, CHO-Ga16 cells, counter-screen for hTAAR1 agonist project, cell-based, fluorescence, CHO-Ga16 parental line (AID 651787)
# Settings: Fluo-8 calcium fluorescence, at 3 µM, active compounds read high, normalized to maximal ATP response, DMSO zero
# Method in brief: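 Test system: CHO-Gα16 parental cells without hTAAR1. Amount: 750 cells in each well. Incubation: 17-24 h seeding, dye 75 min 37 °C, 30 min RT. Measured by: Fluo-8 calcium-dye fluorescence. Evaluation: % activation from peak-to-basal fluorescence ratio, DMSO to ATP scale. Control set: DMSO (0%) and EC100 ATP (100%).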
row,SMILES,activation
1,O=C1CCCC(O)=C1C=NCCc1ccccc1,5.18%
2,O=C(Nc1ccccc1)Nc1nnc(COc2ccccc2F)s1,8.56%
3,CC(Oc1ccc2ccccc2c1)C(=O)NNC(=S)NC(=O)c1ccco1 (stereo not drawn),75.1% (active)
4,COCCCn1c(Cc2csc(Nc3cccc(Cl)c3)n2)nnc1SCC(=O)OC1CCCCC1,3.91%
5,O=C(NCCc1ccccc1)/C(=C\c1ccc([N+](=O)[O-])cc1)NC(=O)c1ccccc1,2.11%
6,CC(=O)Oc1ccc(Cn2c(C)c(C(=O)NCc3ccc(C#N)cc3)sc2=O)cc1,66.2% (active)
7,O=C(/C=C/[C@H]1O[C@@H](n2cnc3c(NC(=O)c4ccccc4)ncnc32)[C@H](O)[C@@H]1O)NCc1ccccc1,0.21%
8,S=C(NCCCc1cnc[nH]1)NCCCN(Cc1ccc(Cl)c(Cl)c1)c1ccc(Br)cn1,26.5% (active)
9,N#Cc1ccc(OCCCN2CCC(C(O)(c3ccccc3)c3ccccc3)CC2)c(F)c1,21.1% (active)
10,CCC(C(=O)Nc1ccc(C(C)C)cc1)c1ccccc1 (stereo not drawn),75.1% (active)
11,COc1cc(OC)cc(C(=O)N[C@H](C(=O)OCC(=O)NC(C)c2ccccc2)C(C)C)c1 (stereo partly drawn),24.2% (active)
12,O=C(NNC(=S)NC(=O)c1cn(-c2ccccc2)nc1-c1ccccc1)c1ccncc1,79.1% (active)
13,CCCCCCCCCCOC(=O)Cn1c(COc2ccc(C)cc2)[n+](C)c2ccccc21,76.5% (active)
14,CC(NC(=O)c1cc(-c2ccccc2)on1)c1ccccc1 (stereo not drawn),37.5% (active)
15,C#CCOc1ccc(/C=C2/C(=O)NN(c3ccccc3)C2=O)cc1OC,45.9% (active)
16,CCC(c1nnnn1Cc1ccco1)N(CCc1ccccc1)Cc1cc2cccc(C)c2[nH]c1=O (stereo not drawn),8.41%
17,CN(C)CCCN(C(=O)c1ccc(S(=O)(=O)N2CCCc3ccccc32)cc1)c1nc2ccc(F)cc2s1,37.7% (active)
18,COc1ccc2c(c1)OC(O)(C(F)(F)C(F)F)CC2=O (stereo not drawn),27.7% (active)
19,CC(C)(C)CC(=O)Nc1nc(C(N)Cc2ccc(C(F)(F)F)cc2)cs1 (stereo not drawn),79.7% (active)
20,Cc1cc(C)c2cc(C#N)c(N3CCNCC3)nc2c1,-0.65%
21,Cc1ccc(NC(=O)CCN2CCc3ccccc3C2)cc1,10.8%
22,O=C(Nc1ccc(F)cc1)Nc1nnc([C@H]2C[C@H](O)[C@@H](CO)O2)s1,4.42%
23,COc1ccc(C(N)c2csc(NC(=O)Nc3cccc(C(F)(F)F)c3)n2)cc1 (stereo not drawn),22.4% (active)
